{"data": "Experimental data from different studies", "target": "Ribosomal protein S6 kinase beta-1 (RPS6KB1, Homo sapiens, UniProt P23443)", "note": "Each line is one published result; the experiments were not run side by side."}
{"Structure (SMILES)": "Cc1ccc(NC(=O)c2ccnc(C(F)(F)F)c2)cc1-c1cc(OCCO)nc(N2CCOCC2)c1", "assay": "binding", "setting": "1 µM", "measurement": "remaining binding", "result": "100%"}
{"Structure (SMILES)": "C=CC(=O)N1CCC([C@@H]2CCNc3c(C(N)=O)c(-c4ccc(Oc5ccccc5)cc4)nn32)CC1", "assay": "enzyme activity, inhibitor", "setting": "1 µM", "measurement": "inhibition", "result": "1%"}
{"Structure (SMILES)": "Cc1cc(O)c(-c2ccc([C@@H](C)CN(C)C)cc2)c2c1[nH]c(=O)c1sccc12", "assay": "enzyme activity, inhibitor", "setting": "0.1 µM", "measurement": "inhibition", "result": "-5.29%"}
{"Structure (SMILES)": "COc1ccc2oc(-c3ccc4nc(N)oc4c3)c/c(=N\\c3ccccc3NC(=O)CCN)c2c1", "assay": "binding", "setting": "1 µM", "measurement": "remaining binding", "result": "98%"}
{"Structure (SMILES)": "CCCCC(=O)Nc1ccc(-c2ccc3ncn(CCC)c(=O)c3c2)cn1", "assay": "binding, competition with immobilised ligand", "setting": "0.5 µM", "measurement": "remaining binding", "result": "98%"}
{"Structure (SMILES)": "C[C@H]1CC[C@H](n2c3cnccc3c3cnc(Nc4ccc5c(n4)CCN(C(=O)CO)C5)nc32)CC1", "assay": "cell-free assay", "setting": "1 µM", "measurement": "remaining signal", "result": "78%"}
{"Structure (SMILES)": "CC(C)S(=O)(=O)c1ccc2nccc(Nc3ccc4sc(C5CCCC5)nc4c3)c2c1", "assay": "enzyme activity, inhibitor", "setting": "1 µM", "measurement": "activity vs control", "result": "110%"}
{"Structure (SMILES)": "CO[C@@H]1[C@H](N(C)C(=O)c2ccccc2)C[C@H]2O[C@]1(C)n1c3ccccc3c3c4c(c5c6ccccc6n2c5c31)C(=O)NC4", "assay": "enzyme activity, inhibitor", "setting": "1 µM", "measurement": "inhibition", "result": "36%"}
